# Assays:
# [1] = Cmax in in vitro PK/PD model at loading dose of 0.30 mg and maintenance dose of 0.23 mg dosed at 8 hrs intervals; type: ADME, organism-based; set-up: dose 0.3 mg
# [2] = Cmax in in vitro PK/PD model at loading dose of 0.45 mg and maintenance dose of 0.39 mg dosed at 12 hrs intervals; type: ADME, organism-based; set-up: dose 0.45 mg
# [3] = Cmax in in vitro PK/PD model at loading dose of 0.90 mg and maintenance dose of 0.89 mg dosed at 24 hrs intervals; type: ADME, organism-based; set-up: dose 0.9 mg
# Acinetobacter baumannii [4] = assay: Antibacterial activity against Acinetobacter baumannii isolate 6 assessed as AUBC (0 to 72 hrs) normalized to log10CFU/ml in in vitro PK/PD model at loading dose of 0.90 mg and maintenance dose of 0.89 mg dosed at 24 hrs intervals; type: functional, organism-based
# Summary of the method: (§1)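 One-compartment in vitro PK/PD model at 37°C. Cation-adjusted Mueller-Hinton broth was pumped from a reservoir into the central compartment, with an early-log-phase inoculum of about 10^6 CFU/ml. Colistin sulfate simulated human colistin PK. Intermittent regimens were dosed into the central compartment; for the continuous regimen, colistin was spiked into the reservoir broth. Viable counts were by spiral plating over 0–72 h, AUBC0-72 normalized to log10 CFU/ml at t=0, n=3.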
# Acinetobacter baumannii [5] = assay: Antimicrobial activity against gentamicin and ciprofloxacin resistant Acinetobacter baumannii ATCC 19606; type: functional, organism-based
# Acinetobacter baumannii [6] = assay: Antibacterial activity against Acinetobacter baumannii isolate 6 assessed as AUBC (0 to 72 hrs) normalized to log10CFU/ml in in vitro PK/PD model at loading dose of 0.30 mg and maintenance dose of 0.23 mg dosed at 8 hrs intervals; type: functional, organism-based; summary of the method: as §1
# Acinetobacter baumannii [7] = assay: Antibacterial activity against Acinetobacter baumannii ATCC 19606 assessed as AUBC (0 to 72 hrs) normalized to log10CFU/ml in in vitro PK/PD model at loading dose of 0.90 mg and maintenance dose of 0.89 mg dosed at 24 hrs intervals; type: functional, organism-based; summary of the method: as §1
# Acinetobacter baumannii [8] = assay: Antibacterial activity against Acinetobacter baumannii ATCC 19606 assessed as AUBC (0 to 72 hrs) normalized to log10CFU/ml in in vitro PK/PD model at loading dose of 0.45 mg and maintenance dose of 0.39 mg dosed at 12 hrs intervals; type: functional, organism-based; summary of the method: as §1
# Acinetobacter baumannii [9] = assay: Antibacterial activity against Acinetobacter baumannii isolate 6 assessed as AUBC (0 to 72 hrs) normalized to log10CFU/ml in in vitro PK/PD model at continuous maintenance dose of 4.5 ug/ml; type: functional, organism-based; summary of the method: as §1
# Acinetobacter baumannii [10] = assay: Antibacterial activity against Acinetobacter baumannii ATCC 19606 assessed as AUBC (0 to 72 hrs) normalized to log10CFU/ml in in vitro PK/PD model at continuous maintenance dose of 4.5 ug/ml; type: functional, organism-based; summary of the method: as §1
# Acinetobacter baumannii [11] = assay: Antibacterial activity against Acinetobacter baumannii ATCC 19606 assessed as AUBC (0 to 72 hrs) normalized to log10CFU/ml in in vitro PK/PD model at loading dose of 0.30 mg and maintenance dose of 0.23 mg dosed at 8 hrs intervals; type: functional, organism-based; summary of the method: as §1
# Acinetobacter baumannii [12] = assay: Antibacterial activity against Acinetobacter baumannii isolate 6 assessed as AUBC (0 to 72 hrs) normalized to log10CFU/ml in in vitro PK/PD model at loading dose of 0.45 mg and maintenance dose of 0.39 mg dosed at 12 hrs intervals; type: functional, organism-based; summary of the method: as §1
# Acinetobacter baumannii [13] = assay: Antimicrobial activity against Ceftazidime resistant Acinetobacter baumannii isolate 6; type: functional, organism-based
Cmax [1] [ng/mL],Cmax [2] [ng/mL],Cmax [3] [ng/mL],Sequence,AUBC (Acinetobacter baumannii [4]) [log10CFU/ml],MIC (Acinetobacter baumannii [5]) [µg/mL],AUBC (Acinetobacter baumannii [6]) [log10CFU/ml],AUBC (Acinetobacter baumannii [7]) [log10CFU/ml],AUBC (Acinetobacter baumannii [8]) [log10CFU/ml],AUBC (Acinetobacter baumannii [9]) [log10CFU/ml],AUBC (Acinetobacter baumannii [10]) [log10CFU/ml],AUBC (Acinetobacter baumannii [11]) [log10CFU/ml],AUBC (Acinetobacter baumannii [12]) [log10CFU/ml],MIC (Acinetobacter baumannii [13]) [µg/mL]
3000,4500,9000,COLISTIN [listing 1 of 2 here],–,–,–,–,–,–,–,–,–,–
–,–,–,COLISTIN [listing 2 of 2 here],58.5,1,68,67,68.5,65.6,72.7,68.5,64.9,1
